# L major viab: reduces viability of Leishmania major promastigotes. AID 1063. resazurin fluorescence viability. 9% of 200,000 active. inhibition, % at 10 µM; in the data active = inhibition above about 50%;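 note: promastigotes grown with compound for 44 hours at 28 °C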
# S1P4 antagonist: blocks the human S1P4 receptor; O95977; S1P4-expressing cells, antagonist mode, reporter read-out; inhibition, % at 4.98 µM; 0.26% of 220,000 active; AID 1510; in the data active = inhibition above about 29%;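 note: 0% = wells stimulated with agonist and 100% = vehicle wells without agonist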
# S1P3 antagonist: blocks the human S1P3 receptor. Q99500. CHO S1P3 NFAT-BLA reporter, FRET fluorescence, antagonist mode. inhibition, % at 4.98 µM. 0.27% of 170,000 active;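 active = inhibition above the plate cutoff, the mean inhibition of test wells on that plate plus 3 SD, cut at about 28% in these data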;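 note: cells challenged with S1P at its EC80 of 0.8 µM; blue over green emission ratio from cleaved BLA substrate after 4 h stimulation; 0% = S1P-stimulated wells and 100% = unstimulated DMSO-only wells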
# S1P4 agonist: agonists of human S1P4 receptor; O95977; S1P4-expressing cell line, agonist reporter assay; activation, % at 4.98 µM; 0.35% of 220,000 active; in the data active = activation above about 11%;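 note: 0% = DMSO vehicle and 100% = reference agonist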
# MDM2 E3 inh: inhibitors of human Mdm2 E3 ubiquitin ligase. Q00987. cell-based MDM2 ubiquitination luciferase reporter, 2 h; 0 = plate control, 100 = twice control, blank-subtracted. signal enhancement, % at 5 µM. 0.11% of 210,000 active;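 active = signal enhancement of 30% or more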;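 note: luminescence tracks abundance of the self-degrading MDM2-luciferase fusion protein; higher signal means inhibition of MDM2 E3 ligase activity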
# Target sequence (Q00987 whole entry, looked up, the tested form may be a part): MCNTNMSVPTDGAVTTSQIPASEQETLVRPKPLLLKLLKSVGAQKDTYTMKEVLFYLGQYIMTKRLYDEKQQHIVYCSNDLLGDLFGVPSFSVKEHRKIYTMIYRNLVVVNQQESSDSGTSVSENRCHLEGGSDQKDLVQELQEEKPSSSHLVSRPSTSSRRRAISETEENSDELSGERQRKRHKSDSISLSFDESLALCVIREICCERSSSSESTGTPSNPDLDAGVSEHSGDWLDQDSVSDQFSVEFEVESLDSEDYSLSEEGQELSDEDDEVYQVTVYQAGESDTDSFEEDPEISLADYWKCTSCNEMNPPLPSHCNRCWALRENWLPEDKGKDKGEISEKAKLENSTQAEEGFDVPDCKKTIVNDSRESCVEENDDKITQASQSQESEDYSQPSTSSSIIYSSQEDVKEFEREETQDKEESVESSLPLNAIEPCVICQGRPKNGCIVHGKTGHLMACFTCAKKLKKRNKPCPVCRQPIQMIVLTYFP
#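 Material: stable MDM2–luciferase fusion reporter cells / Quantity: 2000 cells/well / Dosing: single 5 µM compound dose, 0.2% final DMSO / Buffer or medium: DMEM / Schedule: 4 h cell settling then 2 h compound exposure, 37 °C / Detection: luminescence with SteadyLite reagent, 15 min at room temperature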
# An asterisk follows results filed as active; nt = not tested or not shown. Many of the other results were omitted from the sample, so hits are more common in it than they were.
SMILES,L major viab,S1P4 antagonist,S1P3 antagonist,S1P4 agonist,MDM2 E3 inh
CCCc1[nH]nc2c1C(c1ccc(O)c(OC)c1)C(C#N)=C(N)O2 (stereo unspecified),80*,6,-13,1,6
C#CCOC(=O)Nc1ccc(OCC(F)(F)F)nc1,nt,15,2,1,-8
O=C(CCNc1ccc(F)cc1)c1cccc([N+](=O)[O-])c1,97*,13,nt,2,6
CCOC(=O)c1c(C)n(C)c2ccc(O)c(CN3CCC(C)CC3)c12,61*,-12,9,1,-10
COc1ccc(C2CC(=O)c3cnc(NC(=O)c4cccc(OC)c4)nc3C2)cc1 (stereo unspecified),14,-15,9,3,0
O=C(CSc1nc2[nH]ncc2c(=O)n1-c1ccc(Cl)c(Cl)c1)NCc1ccccc1Cl,77*,1,-16,3,-7
CSc1ncc(-c2ccc(Cl)cc2)[nH]1,nt,3,4,-1,0
C(=N\Nc1nc2ccccc2[nH]1)/c1cccc2cccnc12,nt,7,14,0,-16
CCN1CCCC1CNC(=O)C(=O)Nc1cccc(OC)c1 (stereo unspecified),53*,1,4,-2,-17
O=C(CSCc1ccc(Br)cc1)Nc1ccc(S(=O)(=O)N2CCOCC2)cc1,100*,-6,nt,1,-70
O=C(Nc1ccc2c(c1)CCC2)c1cc(S(=O)(=O)Nc2ccc(F)cc2)c(Cl)cc1Cl,60*,-1,-8,1,26
O=[N+]([O-])c1ccc(/C=N/n2c(CO)nc3ccccc32)s1,100*,-5,1,-1,-3
CCOC(=O)N1CCN(C(=O)CSCc2ccc(Cl)cc2)CC1,-4,-8,nt,2,-12
CCOc1ccc(NC(=S)N/N=C(\C)Cc2ccc(OC)cc2)cc1,62*,-12,-2,0,1
O=C(COC(=O)CCCSc1nc2ccccc2[nH]1)Nc1ccc(Cl)cc1,3,-6,-11,4,-16
CC(C)CNC(=S)N1CCN(Cc2ccc3c(c2)OCO3)CC1,37,-2,-12,2,-8
O=C(CN1CCN(c2ncccn2)CC1)NCc1ccccc1,0,-14,nt,3,103*
COc1ccccc1NC(=O)CSCc1ccc([N+](=O)[O-])cc1,-1,-3,1,-1,-4
COC(=O)c1cc(C(=O)Nc2nnc(C3CC3)s2)cc([N+](=O)[O-])c1,-8,-11,-7,0,-3
COc1ccc(C(=O)Nc2ccccc2C(=O)O)cc1Cl,67*,-27,-6,1,-15
CCCCNC(=O)/C(C#N)=C/c1cccnc1,93*,-13,1,-1,2
c1ccc(-c2ccccc2OCCCN2CCCCC2)cc1,95*,0,0,0,7
COc1ccc(/C=N/NC(=O)c2ccccc2)cc1CN1CCN(c2ccc(F)cc2)CC1,8,6,nt,0,-9
Cc1cccc(-c2nc3ccccc3c(=O)n2NC(=O)/C=C/c2ccc([N+](=O)[O-])cc2)c1,52*,14,8,1,3
CC1=Nc2ccccc2N=C(NC(=O)c2ccccc2)C1c1ccccc1 (stereo unspecified),54*,3,-9,1,-1
SMILES,L major viab,S1P4 antagonist,S1P3 antagonist,S1P4 agonist,MDM2 E3 inh
CS(=O)(=O)N1CCC(C(=O)NCCc2ccccc2)CC1,-5,5,nt,2,0
O=C(CC1Sc2ncnn2C1=O)Nc1ccccc1 (stereo unspecified),100*,3,nt,1,-69
COc1ccc(NC(=O)/C(Cl)=C(/Cl)S(=O)Cc2ccc(Cl)cc2)cn1 (stereo unspecified),100*,52*,44*,4,39*
O=C(Nc1cc(Cl)ccc1Oc1ccccc1)c1ccccc1F,2,-9,-15,-1,-10
O=C(NCc1nc2ccccc2[nH]1)C1=C[C@@H](c2ccc(Br)cc2)C[C@@H](OCc2ccc(CO)cc2)O1,78*,-5,9,0,nt
NC(=O)C1CC(=O)N(c2ccc(OCc3c(Cl)cccc3Cl)cc2)C1 (stereo unspecified),0,-13,0,3,0
Cc1ccnc(NS(=O)(=O)c2ccc(NS(=O)(=O)c3ccccc3)cc2)n1,-3,-16,nt,-2,5
COc1cc(NC(=O)C2=C(N3CCOCC3)/C(=C/c3ccc(Cl)cc3)CC2)cc(OC)c1OC,17,-8,-6,2,-3
Cc1nn(-c2ccccc2)c(Cl)c1/C=C1\C(=O)N(C)C(=S)N1C,-1,-1,-10,2,-6
CN(C)CCCN(Cc1ccccc1)C(=S)Nc1cccc(C(F)(F)F)c1,60*,-10,7,1,-20
CCOc1ccccc1N(C(=O)c1snc(C(N)=O)c1N)C(C(=O)NC1CCCC1)c1ccco1 (stereo unspecified),76*,6,-16,0,19
O=C(Nc1ccccc1)c1ccc(S(=O)(=O)N2CCCCC2)cc1,2,0,4,1,-7
CC(C)(C)n1nnnc1C(c1cccnc1)N1CCN(c2ccccc2)CC1 (stereo unspecified),78*,-13,nt,0,-6
CCN1CCN(CC(=O)Nc2ccc(Cl)c(S(=O)(=O)N(C)C)c2)CC1,-2,-10,-19,1,6
Cc1nc2ccccc2nc1OCC(=O)NCC(F)(F)F,58*,-6,-11,-1,-6
COc1ccc(NC(=O)Cc2ccc(-c3ccccc3)cc2)cn1,14,-7,6,1,-16
Cc1ccc(/C=N/N2CCN(c3ccncc3S(=O)(=O)N3CCCCC3)CC2)cc1,67*,-22,nt,-2,-10
OC(COC(c1ccccc1)c1ccccc1)CN1CCc2ccccc2C1 (stereo unspecified),9,-10,21,2,-1
COc1ccccc1-c1nnc(SCC(=O)c2ccc(C3CCCCC3)cc2)n1Cc1ccco1,25,-1,nt,-1,-13
O=C(O)CN=C(NS(=O)(=O)c1ccccc1)c1ccccc1,1,-8,4,-1,-7
CCOc1ccc(-c2nnn(CC(=O)N3CCCC(C)C3)n2)cc1 (stereo unspecified),-5,-5,3,1,1
O=C(NCC1CCCN(Cc2ccc3nonc3c2)C1)c1ccc(F)cc1 (stereo unspecified),90*,3,4,0,2
O=C(CSCc1ccccc1)N/N=C/c1ccccc1OCc1ccccc1,0,-2,nt,-1,4
CCc1cccc(CC)c1NC(=S)NCc1ccc2c(c1)OCO2,60*,-1,2,2,-4
CCOc1ccccc1CN1CCN(S(=O)(=O)CC)CC1,82*,-15,-26,0,nt
CC(C)CC(=O)Nc1ccc(F)c(Cl)c1,60*,11,21,1,-13
Cc1ccc(S(=O)(=O)CC(O)COc2ccc(C#N)cc2)cc1 (stereo unspecified),-6,5,-6,0,6
CN1CCN(Cc2cccc(Oc3ccc(Cl)cc3)c2)CC1,100*,3,nt,1,-14
